In ChEMBL document CHEMBL4699441, “Identification and Preclinical Evaluation of the Bicyclic Pyrimidine γ-Secretase Modulator BMS-932481” (ACS Med Chem Lett, 2019):
Values after ≈ are worked out from the molar mass of the structure shown. Active and inactive are the calls of the source. No cut-off for these calls is given here.

Assays:
[1] = Hemodynamic activity in conscious telemeterized rat assessed as change in blood pressure at >= 10 mg/kg; assay type: ADME, organism-based; details: in vivo
[2] = Fraction unbound in mouse plasma measured after 24 hrs by LC-MS/MS analysis; assay type: ADME, cell-free
[3] = Plasma exposure (AUC) in rat at 3 mg/kg measured after 24 hrs
Cytochrome P450 2C19 = Cytochrome P450 2C19 (Homo sapiens, UniProt P33261); assay: Inhibition of CYP2C19 in human liver microsomes; assay type: ADME
[4] = Dissociation constant, pKa of compound by spectrophotometric analysis; assay type: physicochemical
[5] = Cardiotoxicity in unconscious telemeterized rabbit assessed as increase in QTcf time at 10 mg/kg; assay type: toxicity, organism-based, Oryctolagus cuniculus; details: in vivo
[6] = Aqueous solubility of the compound at pH 1; assay type: physicochemical; details: buffer
[7] = AUC in Beagle dog at 300 mg/kg, po measured up to 24 hrs by LC-MS/MS analysis; assay type: ADME, organism-based, Canis lupus familiaris; set-up: route oral, dose 300 mg/kg, time >=24; details: in vivo
Summary of the method: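 Dogs given an acute single oral dose of 300 mg/kg; plasma Cmax and AUC measured alongside bilirubin and other clinical pathology assessments.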

[8] = Ratio of drug level in brain to plasma in Harlan Sprague-Dawley rat at 10 mg/kg, po measured after 5 hrs; assay type: ADME, organism-based; details: read-out: BPR
[9] = Inhibition of amyloid beta (x to 42) secretion in human H4 cells overexpressing APP incubated for overnight by HTRF analysis; assay type: functional, cell-based
[10] = Toxicity in Beagle dog assessed as hyperbilirubinemia at 150 mg/kg, po administered for 1 month; assay type: organism-based, Canis lupus familiaris; details: in vivo, 730 h, time 1 months
Summary of the method: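 One-month oral toxicity study in dogs; high dose 150 mg/kg; bilirubin assessed.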

Cytochrome P450 3A4 = Cytochrome P450 3A4 (Homo sapiens, UniProt P08684); assay: Time dependent inhibition of CYP3A4 in human liver microsomes assessed as inactivation constant; assay type: ADME
[11] = AUC (0 to 24 hrs) in Harlan Sprague-Dawley rat incubated for 24 hrs by LC-MS/MS analysis; assay type: ADME; set-up: time 24 hrs; details: in vivo
[12] = Toxicity in rat assessed as change in gamma-secretase modulator function at 100 mg/kg, po administered for 2 week; assay type: organism-based; details: in vivo, 336 h, time 2 weeks
[13] = Fraction unbound in Beagle dog plasma measured after 24 hrs by LC-MS/MS analysis; assay type: ADME, cell-free, Canis lupus familiaris
[14] = target: T1, UDP-glucuronosyltransferase 1A1 (Homo sapiens, UniProt P22309); assay: Inhibition of human UGT1A1; assay type: ADME
T1 sequence (P22309 whole entry): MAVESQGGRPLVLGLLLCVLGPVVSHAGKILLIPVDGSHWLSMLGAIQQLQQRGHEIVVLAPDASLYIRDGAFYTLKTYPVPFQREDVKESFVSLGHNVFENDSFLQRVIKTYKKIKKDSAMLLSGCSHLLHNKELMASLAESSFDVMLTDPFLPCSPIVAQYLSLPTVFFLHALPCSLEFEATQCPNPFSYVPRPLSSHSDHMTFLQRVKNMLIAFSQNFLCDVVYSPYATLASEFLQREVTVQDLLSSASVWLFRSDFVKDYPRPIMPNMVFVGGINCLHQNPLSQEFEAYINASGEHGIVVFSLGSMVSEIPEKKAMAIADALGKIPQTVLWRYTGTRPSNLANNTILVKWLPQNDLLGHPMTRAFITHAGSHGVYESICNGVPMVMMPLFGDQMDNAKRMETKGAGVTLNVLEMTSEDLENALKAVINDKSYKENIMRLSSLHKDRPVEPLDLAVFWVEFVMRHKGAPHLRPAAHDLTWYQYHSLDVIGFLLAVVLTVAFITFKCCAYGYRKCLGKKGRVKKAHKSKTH

[15] = Inhibition of amyloid beta (1 to 40) secretion in human H4 cells overexpressing APP incubated for overnight by HTRF analysis; assay type: functional, cell-based
[16] = Cardiotoxicity in unconscious telemeterized rabbit assessed as change in QTcf time at 3 mg/kg; assay type: toxicity, organism-based, Oryctolagus cuniculus; details: in vivo
Cytochrome P450 2D6 = Cytochrome P450 2D6 (Homo sapiens, UniProt P10635); assay: Inhibition of CYP2D6 in human liver microsomes; assay type: ADME
[17] = target: Gamma-secretase (Homo sapiens) (UniProt Q96BI3+Q9NZ42+Q8WW43+P49768+Q92542+P49810); assay: Modulation of gamma-secretase in human H4 cells overexpressing APP incubated assessed as increase in amyloid beta (1 to 37) secretion for 24 hrs by MALDI-TOF mass spectrometric analysis; assay type: cell-based; details: filed as modulator
Summary of the method: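 H4-APPsw cells treated with compound; secreted Aβ species quantified by mass spectrometry; total Aβ1-x checked by ELISA up to 10 μM.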

[18] = Inhibition of amyloid beta (1 to 42) secretion in human H4 cells overexpressing APP incubated for overnight by HTRF analysis; assay type: functional, cell-based
[19] = Inhibition of total amyloid beta secretion in human H4 cells overexpressing APP at 50 uM; assay type: cell-based
Brain = assay: Antialzheimer activity in rat brain assessed as reduction in amyloid beta (1 to 42) AUC at 10 mg/kg measured after 24 hrs relative to control; assay type: functional; set-up: scale not given: the % may be the effect or the level left
Summary of the method: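 Rats dosed orally; brain Aβ1-42 followed over 24 h, and the reduction in brain Aβ1-42 AUC integrated over 0–24 h was fitted to an indirect response PK/PD model.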

Cytochrome P450 1A2 = target: T2, Cytochrome P450 1A2 (Homo sapiens, UniProt P05177); assay: Inhibition of CYP1A2 in human liver microsomes; assay type: ADME
T2 sequence (P05177 whole entry): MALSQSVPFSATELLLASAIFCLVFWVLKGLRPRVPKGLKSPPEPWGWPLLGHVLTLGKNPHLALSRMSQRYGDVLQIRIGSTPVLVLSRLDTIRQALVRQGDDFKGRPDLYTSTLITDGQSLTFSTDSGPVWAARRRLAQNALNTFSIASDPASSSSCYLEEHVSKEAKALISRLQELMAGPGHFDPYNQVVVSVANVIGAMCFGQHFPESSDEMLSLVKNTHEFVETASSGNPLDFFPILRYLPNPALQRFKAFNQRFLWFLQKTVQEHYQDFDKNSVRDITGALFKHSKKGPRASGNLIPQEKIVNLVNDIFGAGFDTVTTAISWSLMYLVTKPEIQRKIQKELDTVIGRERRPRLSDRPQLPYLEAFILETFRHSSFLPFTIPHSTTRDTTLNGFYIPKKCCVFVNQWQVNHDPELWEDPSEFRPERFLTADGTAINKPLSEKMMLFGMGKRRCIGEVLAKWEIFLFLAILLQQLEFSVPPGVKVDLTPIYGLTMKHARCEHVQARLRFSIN

[20] = Metabolic stability in Beagle dog assessed as half life incubated for 24 hrs by LC-MS/MS analysis; assay type: ADME, Canis lupus familiaris

Sequence of Cytochrome P450 2D6 (P10635 whole entry): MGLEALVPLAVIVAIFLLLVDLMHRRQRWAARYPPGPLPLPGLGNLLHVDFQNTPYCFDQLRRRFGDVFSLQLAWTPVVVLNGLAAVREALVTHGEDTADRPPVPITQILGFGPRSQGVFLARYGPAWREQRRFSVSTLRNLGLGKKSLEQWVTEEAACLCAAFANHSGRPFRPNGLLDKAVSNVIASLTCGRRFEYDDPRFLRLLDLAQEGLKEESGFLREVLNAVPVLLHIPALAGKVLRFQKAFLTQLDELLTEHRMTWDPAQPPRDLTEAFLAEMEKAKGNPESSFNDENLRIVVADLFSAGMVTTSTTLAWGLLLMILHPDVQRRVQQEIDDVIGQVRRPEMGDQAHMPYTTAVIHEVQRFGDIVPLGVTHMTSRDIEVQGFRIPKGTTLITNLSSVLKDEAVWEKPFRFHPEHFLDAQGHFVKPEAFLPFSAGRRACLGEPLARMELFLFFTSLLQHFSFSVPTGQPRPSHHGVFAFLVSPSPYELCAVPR
Sequence of Cytochrome P450 2C19 (P33261 whole entry): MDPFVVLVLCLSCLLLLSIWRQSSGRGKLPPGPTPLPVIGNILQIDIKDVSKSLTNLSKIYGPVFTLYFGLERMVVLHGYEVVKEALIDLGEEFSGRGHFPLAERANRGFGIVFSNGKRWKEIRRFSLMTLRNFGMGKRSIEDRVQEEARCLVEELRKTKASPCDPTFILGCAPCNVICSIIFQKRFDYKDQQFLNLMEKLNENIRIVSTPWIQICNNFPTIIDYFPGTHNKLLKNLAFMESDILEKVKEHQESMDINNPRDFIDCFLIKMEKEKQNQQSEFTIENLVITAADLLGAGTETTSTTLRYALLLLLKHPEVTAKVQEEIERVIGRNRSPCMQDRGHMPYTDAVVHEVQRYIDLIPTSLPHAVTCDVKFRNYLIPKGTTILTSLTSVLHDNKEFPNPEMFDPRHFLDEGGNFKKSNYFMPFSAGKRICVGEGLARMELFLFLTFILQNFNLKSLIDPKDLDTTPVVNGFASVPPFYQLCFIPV
Sequence of Cytochrome P450 3A4 (P08684 whole entry): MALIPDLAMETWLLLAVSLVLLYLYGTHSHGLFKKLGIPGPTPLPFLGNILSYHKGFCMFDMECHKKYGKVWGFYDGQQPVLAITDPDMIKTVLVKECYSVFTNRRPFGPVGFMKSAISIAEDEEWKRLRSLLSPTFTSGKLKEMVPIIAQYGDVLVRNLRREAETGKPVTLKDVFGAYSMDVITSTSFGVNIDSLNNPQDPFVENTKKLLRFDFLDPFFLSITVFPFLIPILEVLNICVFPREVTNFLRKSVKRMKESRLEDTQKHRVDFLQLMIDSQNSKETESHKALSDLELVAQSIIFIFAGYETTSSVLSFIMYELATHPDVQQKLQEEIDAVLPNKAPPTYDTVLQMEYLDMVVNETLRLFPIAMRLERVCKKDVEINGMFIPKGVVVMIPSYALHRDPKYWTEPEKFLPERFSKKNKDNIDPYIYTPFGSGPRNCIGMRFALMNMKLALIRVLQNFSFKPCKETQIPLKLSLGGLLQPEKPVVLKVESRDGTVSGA

For CNc1nc(Nc2ccc(-n3cnc(C)n3)c(OC)c2)nc2c1CC[C@H]2c1ccc(F)cc1, the Activity [1] was “Non-Toxic”, the Fu [2] was 0.7% and the AUC at 24 h [3] was 9.7 µM·h. The IC50 (Cytochrome P450 2C19) was 8300 nM, the pKa [4] was 5.9 and the Time [5] was 3 ms. The solubility [6] was 19 µg/mL (≈ 42.6 µM), the AUC [7] was 180 µM·h and the Kp at 5 h [8] was 0.23. The IC50 [9] was 5.5 nM, the Activity [10] was “Toxic” and the Kinact (Cytochrome P450 3A4) was 0.47 min⁻¹. The AUC(0-t) at 24 h [11] was 4 µM·h, the Activity [12] was “Non-Toxic” and the Fu [13] was 0.8%. For the same compound, the IC50 [14] was 1400 nM, the IC50 [15] was 25 nM and the Activity [16] was “Non-Toxic”. The IC50 (Cytochrome P450 2D6) was 18000 nM, the inhibition [17] was “Active” and the IC50 [18] was 6.6 nM. The inhibition at 50 µM [19] was 30%, the Activity (Brain) was 66% and the IC50 (Cytochrome P450 1A2) was over 40000 nM. It also gave a t1/2 [20] of 27 min.
